Data on 7 compounds can be found in ChEMBL document CHEMBL4665627 (Eur J Med Chem, 2019).

Common to all, as to format: functional
Test [1] deals with Escherichia coli. The test can be described thus: Antibacterial activity against Escherichia coli ATCC 25922 assessed as inhibition of bacterial growth after 24 hrs by CLSI protocol based two fold serial dilution method. Summed up: (§1)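 Two-fold serial broth dilution in 96-well plates following CLSI; MIC (mM) taken as the lowest concentration giving complete growth inhibition; MIC values from three independent experiments.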

In test [2] the test system is Escherichia coli. The test can be described thus: Antibacterial activity against Escherichia coli assessed as inhibition of bacterial growth after 24 hrs by CLSI protocol based two fold serial dilution method. Summed up: as §1
Another test concerns Klebsiella pneumoniae. Briefly: Antibacterial activity against Klebsiella pneumoniae assessed as inhibition of bacterial growth after 24 hrs by CLSI protocol based two fold serial dilution method. Summed up: as §1
Another test deals with Candida parapsilosis. Briefly: Antifungal activity against Candida parapsilosis ATCC 22019 assessed as inhibition of fungal growth after 24 hrs by CLSI protocol based two fold serial dilution method. The note with it: Lodderomyces parapsilosis. Summed up: as §1
Test [3] deals with Pseudomonas aeruginosa. The test can be described thus: Antibacterial activity against Pseudomonas aeruginosa assessed as inhibition of bacterial growth after 24 hrs by CLSI protocol based two fold serial dilution method. In outline: as §1
In test [4] the test system is Candida albicans. The test can be described thus: Antifungal activity against Candida albicans assessed as inhibition of fungal growth after 24 hrs by CLSI protocol based two fold serial dilution method. In outline: as §1
Test [5] has as its system Staphylococcus aureus. Briefly: Antibacterial activity against Staphylococcus aureus ATCC 29213 assessed as inhibition of bacterial growth after 24 hrs by CLSI protocol based two fold serial dilution method.
Test [6] relates to Staphylococcus aureus. Briefly: Antibacterial activity against Staphylococcus aureus assessed as inhibition of bacterial growth after 24 hrs by CLSI protocol based two fold serial dilution method. In outline:
as §1

In another test the test system is Acinetobacter baumannii. Briefly: Antibacterial activity against Acinetobacter baumannii assessed as inhibition of bacterial growth after 24 hrs by CLSI protocol based two fold serial dilution method. Summed up: as §1
A further test has as its system Aspergillus fumigatus. Briefly: Antifungal activity against Aspergillus fumigatus assessed as inhibition of fungal growth after 24 hrs by CLSI protocol based two fold serial dilution method. Summed up:
as §1

Another test deals with Enterococcus faecalis. Briefly: Antibacterial activity against Enterococcus faecalis assessed as inhibition of bacterial growth after 24 hrs by CLSI protocol based two fold serial dilution method. Summed up: as §1
For test [7], the system named is Staphylococcus aureus. Briefly: Antibacterial activity against Staphylococcus aureus ATCC 25923 assessed as inhibition of bacterial growth after 24 hrs by CLSI protocol based two fold serial dilution method. Summed up:
as §1

Test [8] relates to Pseudomonas aeruginosa. Briefly: Antibacterial activity against Pseudomonas aeruginosa ATCC 27853 assessed as inhibition of bacterial growth after 24 hrs by CLSI protocol based two fold serial dilution method. Summed up: as §1
The subject of a further test is Candida tropicalis. Briefly: Antifungal activity against Candida tropicalis assessed as inhibition of fungal growth after 24 hrs by CLSI protocol based two fold serial dilution method. In outline: as §1
The subject of test [9] is Staphylococcus aureus. Briefly: Antibacterial activity against methicillin-resistant Staphylococcus aureus N315 assessed as inhibition of bacterial growth after 24 hrs by CLSI protocol based two fold serial dilution method.
Test [10] has as its system Candida albicans. Briefly: Antifungal activity against Candida albicans ATCC 90023 assessed as inhibition of fungal growth after 24 hrs by CLSI protocol based two fold serial dilution method. Summed up:
as §1

Converted amounts (≈) assume the structure as drawn.

As to `CCn1cc(-c2csc(N)n2)c(=O)c2cc(F)c(N3CCN(C)CC3)cc21`, the MIC with Escherichia coli [1] turned out to be 165 µM (≈ 63.9 µg/mL); with Escherichia coli [2] it was 661 µM (≈ 256 µg/mL); with Klebsiella pneumoniae it was 83 µM (≈ 32.2 µg/mL); with Candida parapsilosis it was 331 µM (≈ 128 µg/mL); with Pseudomonas aeruginosa [3], 331 µM (≈ 128 µg/mL); with Candida albicans [4], 165 µM (≈ 63.9 µg/mL). Further, the MIC with Staphylococcus aureus [5] came to 331 µM (≈ 128 µg/mL); with Staphylococcus aureus [6], 165 µM (≈ 63.9 µg/mL); in the test with Acinetobacter baumannii, 331 µM (≈ 128 µg/mL); in the test on Aspergillus fumigatus it was 331 µM (≈ 128 µg/mL); in the test on Enterococcus faecalis, 331 µM (≈ 128 µg/mL); with Staphylococcus aureus [7], 41 µM (≈ 15.9 µg/mL). Besides, the MIC with Pseudomonas aeruginosa [8] was found to be 165 µM (≈ 63.9 µg/mL); in the test with Candida tropicalis, 661 µM (≈ 256 µg/mL); with Staphylococcus aureus [9], 331 µM (≈ 128 µg/mL); in the test on Candida albicans [10], 165 µM (≈ 63.9 µg/mL).

For the compound `CCCCCCN1CCN(c2cc3c(cc2F)c(=O)c(-c2csc(N)n2)cn3CC)CC1`, the MIC in the test on Escherichia coli [1] is 140 µM (≈ 64.1 µg/mL); in the test on Escherichia coli [2], 134 µM (≈ 61.3 µg/mL); with Klebsiella pneumoniae, 140 µM (≈ 64.1 µg/mL); with Candida parapsilosis, 560 µM (≈ 256 µg/mL); with Pseudomonas aeruginosa [3], 280 µM (≈ 128 µg/mL); in the test on Candida albicans [4], 1120 µM (≈ 513 µg/mL). In addition, the MIC came out at 280 µM (≈ 128 µg/mL) in the test on Staphylococcus aureus [5]; 140 µM (≈ 64.1 µg/mL) with Staphylococcus aureus [6]; 70 µM (≈ 32 µg/mL) with Acinetobacter baumannii; 1120 µM (≈ 513 µg/mL) in the test with Aspergillus fumigatus; 70 µM (≈ 32 µg/mL) with Enterococcus faecalis; 140 µM (≈ 64.1 µg/mL) in the test on Staphylococcus aureus [7]. Also, the MIC in the test on Pseudomonas aeruginosa [8] was 140 µM (≈ 64.1 µg/mL); with Candida tropicalis, 560 µM (≈ 256 µg/mL); in the test with Staphylococcus aureus [9], 280 µM (≈ 128 µg/mL); in the test on Candida albicans [10], 1120 µM (≈ 513 µg/mL).

With `CCn1cc(-c2csc(N)n2)c(=O)c2cc(N3CCN(CC(C)=O)CC3)c(Cl)cc21`, the MIC in the test with Escherichia coli [1] came out at 288 µM (≈ 128 µg/mL); in the test with Escherichia coli [2], 1150 µM (≈ 513 µg/mL); in the test on Klebsiella pneumoniae it was 72 µM (≈ 32.1 µg/mL); with Candida parapsilosis, 288 µM (≈ 128 µg/mL); with Pseudomonas aeruginosa [3], 288 µM (≈ 128 µg/mL); in the test on Candida albicans [4] it was 575 µM (≈ 256 µg/mL). In addition, the minimal inhibitory concentration (MIC) in the test with Staphylococcus aureus [5] came to 575 µM (≈ 256 µg/mL); in the test on Staphylococcus aureus [6], 144 µM (≈ 64.2 µg/mL); in the test on Acinetobacter baumannii, 288 µM (≈ 128 µg/mL); in the test on Aspergillus fumigatus, 575 µM (≈ 256 µg/mL); in the test with Enterococcus faecalis it was 288 µM (≈ 128 µg/mL); in the test on Staphylococcus aureus [7], 288 µM (≈ 128 µg/mL). Moreover, the MIC in the test with Pseudomonas aeruginosa [8] was determined as 36 µM (≈ 16.1 µg/mL); with Candida tropicalis, 288 µM (≈ 128 µg/mL); in the test on Staphylococcus aureus [9], 72 µM (≈ 32.1 µg/mL); with Candida albicans [10], 144 µM (≈ 64.2 µg/mL).

In the case of `CCn1cc(-c2csc(N)n2)c(=O)c2cc(F)c(N3CCNCC3)cc21`, the MIC in the test on Escherichia coli [1] came to 343 µM (≈ 128 µg/mL); in the test on Escherichia coli [2] it was 171 µM (≈ 63.9 µg/mL); in the test on Klebsiella pneumoniae, 171 µM (≈ 63.9 µg/mL); with Candida parapsilosis it was 343 µM (≈ 128 µg/mL); in the test with Pseudomonas aeruginosa [3], 21 µM (≈ 7.84 µg/mL); in the test with Candida albicans [4] it was 171 µM (≈ 63.9 µg/mL). For the same compound, the minimum inhibitory concentration (MIC) stood at 343 µM (≈ 128 µg/mL) with Staphylococcus aureus [5]; 86 µM (≈ 32.1 µg/mL) in the test on Staphylococcus aureus [6]; 343 µM (≈ 128 µg/mL) with Acinetobacter baumannii; 343 µM (≈ 128 µg/mL) in the test with Aspergillus fumigatus; 171 µM (≈ 63.9 µg/mL) in the test with Enterococcus faecalis; 171 µM (≈ 63.9 µg/mL) in the test on Staphylococcus aureus [7]. Also, the MIC in the test with Pseudomonas aeruginosa [8] was found to be 343 µM (≈ 128 µg/mL); in the test with Candida tropicalis, 685 µM (≈ 256 µg/mL); with Staphylococcus aureus [9], 171 µM (≈ 63.9 µg/mL); in the test on Candida albicans [10], 171 µM (≈ 63.9 µg/mL).

On to `CCn1cc(-c2csc(N)n2)c(=O)c2cc(F)c(N3CCN(Cc4ccc(Cl)c(Cl)c4)CC3)cc21`, for which the MIC in the test on Escherichia coli [1] stood at 15 µM (≈ 7.99 µg/mL); in the test with Escherichia coli [2] it was 241 µM (≈ 128 µg/mL); with Klebsiella pneumoniae it was 241 µM (≈ 128 µg/mL); in the test with Candida parapsilosis, 8 µM (≈ 4.26 µg/mL); in the test with Pseudomonas aeruginosa [3] it was 482 µM (≈ 257 µg/mL); with Candida albicans [4] it was 482 µM (≈ 257 µg/mL). The MIC with Staphylococcus aureus [5] was 241 µM (≈ 128 µg/mL); in the test with Staphylococcus aureus [6], 482 µM (≈ 257 µg/mL); in the test with Acinetobacter baumannii it was 482 µM (≈ 257 µg/mL); with Aspergillus fumigatus it was 241 µM (≈ 128 µg/mL); in the test with Enterococcus faecalis, 30 µM (≈ 16 µg/mL); with Staphylococcus aureus [7], 241 µM (≈ 128 µg/mL). Also, the MIC was 241 µM (≈ 128 µg/mL) with Pseudomonas aeruginosa [8], 482 µM (≈ 257 µg/mL) in the test on Candida tropicalis, 15 µM (≈ 7.99 µg/mL) in the test on Staphylococcus aureus [9] and 482 µM (≈ 257 µg/mL) in the test with Candida albicans [10].

In the case of `CCn1cc(-c2csc(N)n2)c(=O)c2cc(F)c(N3CCN(Cc4ccc(F)cc4)CC3)cc21`, the MIC in the test on Escherichia coli [1] worked out at 33 µM (≈ 15.9 µg/mL); with Escherichia coli [2] it was 67 µM (≈ 32.3 µg/mL); with Klebsiella pneumoniae, 266 µM (≈ 128 µg/mL); in the test with Candida parapsilosis, 67 µM (≈ 32.3 µg/mL); in the test with Pseudomonas aeruginosa [3], 1060 µM (≈ 512 µg/mL); with Candida albicans [4] it was 133 µM (≈ 64 µg/mL). Further, the MIC in the test on Staphylococcus aureus [5] was found to be 532 µM (≈ 256 µg/mL); in the test with Staphylococcus aureus [6], 133 µM (≈ 64 µg/mL); in the test on Acinetobacter baumannii, 266 µM (≈ 128 µg/mL); in the test with Aspergillus fumigatus it was 266 µM (≈ 128 µg/mL); with Enterococcus faecalis, 67 µM (≈ 32.3 µg/mL); in the test on Staphylococcus aureus [7], 133 µM (≈ 64 µg/mL). In addition, the MIC in the test on Pseudomonas aeruginosa [8] came to 67 µM (≈ 32.3 µg/mL); with Candida tropicalis, 133 µM (≈ 64 µg/mL); with Staphylococcus aureus [9] it was 67 µM (≈ 32.3 µg/mL); in the test with Candida albicans [10], 17 µM (≈ 8.19 µg/mL).

Regarding `OC(Cn1cncn1)(Cn1cncn1)c1ccc(F)cc1F` [FLUCONAZOLE], the MIC is 13 µM (≈ 3.98 µg/mL) in the test with Candida parapsilosis; 13 µM (≈ 3.98 µg/mL) with Candida albicans [4]; 836 µM (≈ 256 µg/mL) with Aspergillus fumigatus; 26 µM (≈ 7.96 µg/mL) in the test with Candida tropicalis; 7 µM (≈ 2.14 µg/mL) with Candida albicans [10].

The term MIC denotes the lowest concentration found to suppress growth.
